Measured values of several laboratories.
Lines come from different studies, so protocols differ.
CFTR: Cystic fibrosis transmembrane conductance regulator (CFTR, Homo sapiens, UniProt P13569)
ADORA2B: Adenosine receptor A2b (ADORA2B, Homo sapiens, UniProt P29275)
PKN3: Serine/threonine-protein kinase N3 (PKN3, Homo sapiens, UniProt Q6P5Z2)

target | observed | action | technique | concentration | setting | inhibition | SMILES
CFTR | ion current | inhibitor |  | 50 µM |  | 95% | CC(=NNC(=O)C(=O)Nc1ccc2ccccc2c1)c1cc(Br)c(O)c(Br)c1O
Prostaglandin E2 receptor EP2 subtype (PTGER2, Homo sapiens, UniProt P43116) | cell-free assay |  |  | 10 µM |  | 36.3% | COc1cc(NC(C)=O)c(Cl)cc1C(=O)Nc1nccs1
N-terminal Xaa-Pro-Lys N-methyltransferase 1 (Homo sapiens, UniProt Q9BV86) | enzyme activity | inhibitor | fluorescence | 100 µM |  | < 50% | CC(C)OC(=O)NC(C)(C)c1csc(-c2ccc(F)cc2)n1
CFTR | ion current | inhibitor |  | 50 µM |  | 91% | CC(Nc1ccc2ccccc2c1)C(=O)NN=Cc1cc(Br)c(O)c(Br)c1O (stereo not shown)
ADORA2B | ligand displacement |  | radioligand | 10 µM | cell membranes | 12% | CCN1CCCn2c1nc1c2c(=O)n(C)c(=O)n1C
Histone-lysine N-methyltransferase, H3 lysine-79 specific (DOT1L, Homo sapiens, UniProt Q8TEK3) | enzyme activity | inhibitor |  | 1 µM |  | 1% | CCN(c1cc(C#CCN2CCOCC2)cc(C(=O)NCc2c(C)cc(C)[nH]c2=O)c1C)[C@H]1CC[C@H](N(C)CCOC)CC1
RAF proto-oncogene serine/threonine-protein kinase (RAF1, Homo sapiens, UniProt P04049, Y340D/Y341D) | enzyme activity | inhibitor | FRET | 0.1 µM |  | -5% | CN(C)C1CCN(CC#Cc2nn(C3CCCC3)c3nc(NCc4ccccc4)ncc23)C1 (stereo not shown)
ADORA2B | ligand displacement |  | radioligand | 10 µM | cell membranes | 25% | COCCOc1ccc(N2CCN(CCn3ncc4c3nc(N)n3nc(-c5ccco5)nc43)CC2)cc1
CFTR | ion current | inhibitor |  | 50 µM |  | 95% | O=C(CNc1ccc(Cl)cc1)NN=Cc1cc(Br)c(O)c(Br)c1
Adenosine receptor A1 (Mus musculus, UniProt Q60612) | ligand displacement |  | radioligand | 10 µM | cell membranes | 0% | CCOC(=O)C1=C(C)NC(c2ccccc2)=C(C(=O)OCc2ccccc2)C1C#Cc1ccccc1 (stereo not shown)
ADORA2B | cell-free assay |  |  | 10 µM |  | -5.4% | O=C(c1ccc(Cl)cc1)N(Cc1ccccc1)C1CCCCC1
CFTR | ion current | inhibitor |  | 50 µM |  | 100% | CC(=NNC(=O)CNc1ccc2ccccc2c1)c1cc(Br)c(O)c(Br)c1
ADORA2B | ligand displacement |  | radioligand | 10 µM | cell membranes | 1% | CC(C)CC(C)N1CCCn2c1nc1c2c(=O)n(C)c(=O)n1C (stereo not shown)
PKN3 | enzyme activity | inhibitor | radiometric | 2 µM |  | 88.3% | Cn1cnc(Br)c1C1=CN(c2ncnc3[nH]cnc23)CCS1
ADORA2B | ligand displacement |  | radioligand | 10 µM | cell membranes | -9% | CCC(C)N1CCCn2c1nc1c2c(=O)n(C)c(=O)n1C (stereo not shown)
CFTR | ion current | inhibitor |  | 50 µM |  | 79% | Cc1ccc(NCC(=O)NN=Cc2cc(Br)c(O)c(Br)c2O)cc1
ADORA2B | ligand displacement |  | radioligand | 10 µM | cell membranes | 6% | CN1CCCn2c1nc1c2c(=O)n(C)c(=O)n1C
PKN3 | enzyme activity | inhibitor | radiometric | 2 µM |  | 80.4% | Cn1cncc1C1=CN(c2ncnc3[nH]cnc23)CCS1
ADORA2B | ligand displacement |  | radioligand | 10 µM | cell membranes | 0% | CCCC(C)N1CCCn2c1nc1c2c(=O)n(C)c(=O)n1C (stereo not shown)
Beta-3 adrenergic receptor (ADRB3, Homo sapiens, UniProt P13945) | ligand displacement |  | radioligand | 10 µM |  | 0% | CCN(CC)c1ccc(C2Nc3ccc(C(=O)c4ccccc4)cc3NC3=C2C(=O)CC(C)(C)C3)cc1 (stereo not shown)
ADORA2B | ligand displacement |  | radioligand | 10 µM | cell membranes | 5% | CC(C)CN1CCCn2c1nc1c2c(=O)n(C)c(=O)n1C
Xanthine dehydrogenase/oxidase (XDH, Homo sapiens, UniProt P47989) | enzyme activity | inhibitor | absorbance | 500 µM |  | 100% | Oc1ncnc2[nH]ncc12
